T cruzi intra – inhibitors of intracellular Trypanosoma cruzi | 4.9% of 22,000 active | AID 651903 | intracellular Trypanosoma cruzi in host cells, plate reader | activity score (inhibition), % at 5.01 µM; in the data active means activity score above about 55%;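 further: parasites and compound incubated about four days before reading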
INS-1E ATP HTS – INS-1E beta cell protection from cytokine death. INS-1E cytokine-induced death, ATP luminescence, 48 h; normalised: neutral wells 0, positive control 100. protection from cytokine-induced ATP loss, % at 10 µM. 0.1% of 20,000 active. AID 488910;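 active means mean replicate protection from cytokine-induced ATP loss at least 50% and at least 75% of replicates each reaching 50%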
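Material: INS-1E rat cells; Quantity: 8000 cells/well; Buffer or medium: phenol-red-free RPMI with 5% fetal bovine serum; Probe or stimulus: cytokine cocktail of IFN-γ, TNF-α and IL-1β; Compound dosing: single test concentration per compound, delivered by pin transfer; Incubation: 48 h co-treatment, 10 min post-lysis read; Signal: CellTiter-Glo luminescence.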
A1 apoptosis 2 – compounds inhibiting A1, read as caspase activation; AID 2465; 24,000 tested, under 10 active; MEF A1-2A-BIM cells, caspase-Glo luminescence, 3 h; percent of clofoctol response, DMSO zero; caspase activation, % (test concentration not listed); in the data active means caspase activation above about 5.9%
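Material: A1-2A-BIM-expressing MEF cells. Buffer or medium: RPMI-1640 plus 10% FBS. Incubation: cells settled overnight, compound exposure 3 h at 37 °C, 5% CO2. Signal: Caspase-Glo 3/7 luminescence, 1 h at room temperature.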
Each line names hits and unclear results; the compound was inactive in the other large screens. The full list was thinned out, with hits kept by preference.

C[C@H](CO)N1C[C@H](C)[C@H](CN(C)CC2CCCCC2)Oc2ccc(NC(=O)Nc3ccc(F)cc3)cc2CC1=O	none
COc1ccc(S(=O)(=O)Nc2ccc3c(c2)CC(=O)N([C@@H](C)CO)C[C@@H](C)[C@H](CN(C)Cc2ccc(C(F)(F)F)cc2)O3)cc1	none (no result: T cruzi intra, INS-1E ATP HTS)
COc1ccc(S(=O)(=O)N(C)C[C@H]2Oc3c(NC(=O)c4nc5ccccc5s4)cccc3C(=O)N([C@@H](C)CO)C[C@@H]2C)cc1	T cruzi intra 63 (no result: A1 apoptosis 2)
COc1ccc(S(=O)(=O)Nc2ccc3c(c2)CC(=O)N([C@H](C)CO)C[C@H](C)[C@H](CN(C)CC2CCCCC2)O3)cc1	none (no result: A1 apoptosis 2)
Cc1ccc(S(=O)(=O)N(C)C[C@H]2Oc3c(NC(=O)Nc4ccc(C(F)(F)F)cc4)cccc3C(=O)N([C@@H](C)CO)C[C@H]2C)cc1	T cruzi intra 79
C[C@@H]1CN([C@H](C)CO)C(=O)c2cc(NC(=O)Cc3cn(C)c4ccccc34)ccc2O[C@@H]1CN(C)C(=O)Nc1ccc(C(F)(F)F)cc1	T cruzi intra 81 (no result: A1 apoptosis 2)
O=C(CCCCCCC(=O)Nc1ccccc1O)N/N=C/c1cccc(Oc2ccccc2)c1	none (no result: A1 apoptosis 2)
C[C@H](CO)N1C[C@H](C)[C@@H](CN(C)Cc2ccc(-c3ccccc3)cc2)Oc2c(NC(=O)CCCCCC(=O)Nc3ccccc3N)cccc2C1=O	T cruzi intra 75
Cc1ccc(S(=O)(=O)N(C)C[C@H]2Oc3c(NC(=O)Nc4cccc5ccccc45)cccc3C(=O)N([C@H](C)CO)C[C@H]2C)cc1	none
Cc1ncc(CO)c(/C=N/NC(=O)CCCCCCC(=O)O)c1O	none
C[C@@H]1CCCCO[C@H](CN(C)Cc2ccc(Cl)c(Cl)c2)[C@@H](C)CN([C@H](C)CO)C(=O)c2cc(NS(=O)(=O)c3ccc(F)cc3)ccc2O1	T cruzi intra 65.5 (no result: A1 apoptosis 2)
O=C(N/N=C/c1c[nH]c2ccccc12)c1ccccn1	none
Cc1ccc(S(=O)(=O)Nc2ccc3c(c2)C(=O)N([C@H](C)CO)C[C@@H](C)[C@H](CN(C)Cc2ccc(C(=O)O)cc2)O3)cc1	none (no result: A1 apoptosis 2)
C[C@@H]1CN([C@H](C)CO)C(=O)Cc2cc(NC(=O)C3CCCCC3)ccc2O[C@@H]1CN(C)Cc1ccc(Cl)c(Cl)c1	T cruzi intra 57 (no result: A1 apoptosis 2)
CC(C)(C)OC(=O)Nc1ccc(/C=N/NC(=O)c2ccccc2O)cc1	none (no result: A1 apoptosis 2)
C[C@H]1CN([C@@H](C)CO)C(=O)Cc2cc(NC(=O)Nc3ccc(F)cc3)ccc2O[C@H]1CN(C)CC1CCCCC1	none (no result: A1 apoptosis 2)
C[C@@H]1CN([C@H](C)CO)C(=O)Cc2cc(NC(=O)C3CCCCC3)ccc2O[C@H]1CN(C)Cc1ccc(Cl)c(Cl)c1	none (no result: A1 apoptosis 2)
CCO/N=[N+](\[O-])N1CCCC1	none (no result: T cruzi intra, INS-1E ATP HTS)
C[C@H]1CN([C@@H](C)CO)C(=O)Cc2cc(NS(=O)(=O)c3ccc(Cl)cc3)ccc2O[C@H]1CN(C)S(=O)(=O)c1ccccc1	none (no result: A1 apoptosis 2)
CC(/C=C/C(=O)NO)=C\c1ccccc1OCc1cn(C[C@@H]2CCCN2S(=O)(=O)c2ccc(C)cc2)nn1	none (no result: T cruzi intra, INS-1E ATP HTS)
C[C@H]1CN([C@@H](C)CO)C(=O)Cc2cc(NC(=O)Nc3ccc(C(F)(F)F)cc3)ccc2O[C@H]1CN(C)S(=O)(=O)c1cccs1	none
COc1ccc(S(=O)(=O)N(C)C[C@@H]2Oc3c(NC(=O)c4nc5ccccc5s4)cccc3C(=O)N([C@H](C)CO)C[C@H]2C)cc1	none
COc1ccc(Br)cc1/C=N/NC(=O)c1cccc(C(=O)NO)c1	none
COc1ccc(NC(=O)Nc2ccc3c(c2)CC(=O)N([C@@H](C)CO)C[C@H](C)[C@H](CN(C)Cc2ccc(-c4ccccc4)cc2)O3)cc1	T cruzi intra 71.2
Cc1ccc(S(=O)(=O)Nc2ccc3c(c2)C(=O)N([C@H](C)CO)C[C@H](C)[C@H](CN(C)Cc2ccc(C(F)(F)F)cc2)O3)cc1	T cruzi intra 69
O=C(O)CCCCCCC(=O)N/N=C/c1cc(F)ccc1O	none
C[C@@H]1CN([C@@H](C)CO)C(=O)c2cc(NS(=O)(=O)c3ccc(F)cc3)ccc2O[C@H]1CN(C)Cc1ccc(C(F)(F)F)cc1	none
O=C(CCCCC(=O)N/N=C/c1ccc(CO)o1)NO	none
COc1ccc(S(=O)(=O)Nc2ccc3c(c2)CC(=O)N([C@@H](C)CO)C[C@@H](C)[C@@H](CN(C)Cc2ccc(C(F)(F)F)cc2)O3)cc1	T cruzi intra 80
O=C(N/N=C/c1ccc(F)c(Oc2ccccc2)c1)c1ccccn1	none
C[C@H](CO)N1C[C@H](C)[C@@H](CN(C)Cc2ccc(Oc3ccccc3)cc2)Oc2c(NC(=O)Nc3ccc4c(c3)OCO4)cccc2C1=O	none (no result: A1 apoptosis 2)
C[C@H](CO)N1C[C@H](C)[C@H](CN(C)Cc2ccc(C(=O)Nc3ccccc3N)cc2)Oc2ccc(NC(=O)C3CC3)cc2CC1=O	T cruzi intra 63 (no result: A1 apoptosis 2)
